Compound activity (PubChem)
CHO parental Ca – counter-screen for OX1R antagonists: effect in parental CHO cells; parental CHO-K1, ATP-induced calcium, Fluo-8 fluorescence; inhibition, % at 5.6 µM; 330,000 compounds, 0.63% hits; AID 463079;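 active means inhibition above that plate's mean sample inhibition plus 3 SD, cut at about 26% in these data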
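Test system: parental CHO cells; detection: calcium-sensitive Fluo-8 fluorescence; evaluation: percent inhibition of calcium signal; also added: ATP as calcium-mobilizing challenge; repeats: one well per compound; control set: ATP-challenged DMSO wells low, unchallenged DMSO wells high; compound: single nominal dose of 5.6 µM per compound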
GPR7 antag – antagonists of human GPR7 (neuropeptides B/W receptor 1); P48145; GPR7-expressing cells, fluorescence antagonist assay; inhibition, % at 4.4 µM; 290,000 compounds, 1.1% hits; in the data active means inhibition above about 16%, passing the limit was not always enough;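 further: cells stimulated with the agonist NPW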
OX1R antag-1 – antagonists of human orexin 1 receptor (OX1R) | O43613 | OX1R-expressing cells, FRET antagonist read-out | inhibition, % at 6.6 µM | 330,000 compounds, 1.8% hits; in the data active means inhibition mostly above about 38%, no sharp cut-off; inactive means mostly below about 40%
Target sequence (O43613 whole entry, looked up): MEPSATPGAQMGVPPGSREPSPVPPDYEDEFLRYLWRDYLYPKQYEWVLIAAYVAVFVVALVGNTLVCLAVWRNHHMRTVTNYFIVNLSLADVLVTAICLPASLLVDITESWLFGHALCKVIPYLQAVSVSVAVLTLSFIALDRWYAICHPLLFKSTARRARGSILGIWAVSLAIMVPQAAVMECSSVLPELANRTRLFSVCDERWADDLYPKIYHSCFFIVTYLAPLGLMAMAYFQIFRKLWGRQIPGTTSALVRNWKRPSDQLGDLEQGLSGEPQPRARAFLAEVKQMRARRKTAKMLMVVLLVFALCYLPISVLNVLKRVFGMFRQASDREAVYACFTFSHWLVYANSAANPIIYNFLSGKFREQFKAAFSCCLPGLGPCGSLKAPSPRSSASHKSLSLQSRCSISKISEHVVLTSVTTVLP
MPTP block – inhibitors of mitochondrial permeability transition pore; inhibition, % at 10 µM; 360,000 compounds, 1.4% hits; isolated mouse mitochondria, Ca2+ swelling absorbance, 30 min;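 active means inhibition of 50% or more, scaled per plate between neutral and stimulator controls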
OX1R antag-2 – blocks the human orexin 1 receptor. O43613. inhibition, % at 5 µM. AID 434989. CHO/OX1R cells, Fluo-8 calcium fluorescence, orexin A. 330,000 compounds, 0.43% hits;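 active means inhibition above its plate's threshold, mean inhibition of all tested compounds on the plate plus 3 SD, cut at about 37% in these data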
Large screens that a line does not name were inactive. Only some compounds are listed: those with a hit (about 3.8% of all), similar ones and a draw of the others.

COc1ccccc1NS(=O)(=O)c1ccc(O)c(C(=O)OCC(=O)Nc2ccccc2F)c1	none
COc1cc(CN2C(=O)C(CCc3ccccc3)ON=C2c2cnccn2)cc(OC)c1 (stereo not given)	none (no result: CHO parental Ca, GPR7 antag, OX1R antag-1, OX1R antag-2)
Cc1ccccc1NC(=O)c1cc(S(=O)(=O)N2CCOCC2)ccc1F	OX1R antag-1 47
O=C(/C=C/c1ccc(Cl)c([N+](=O)[O-])c1)Nc1cccnc1	OX1R antag-1 54.4
Cc1cccc(N2CCN(C(=O)Cn3sc4nc(C)cc(C)c4c3=O)CC2C)c1 (stereo not given)	CHO parental Ca 36
CCCCC(O)(CCCC)C(=O)N/N=C(\C)c1ccc(Cl)cc1	GPR7 antag 20
CCn1nnc(NC(=O)c2ccc([N+](=O)[O-])o2)n1	OX1R antag-1 69
CCn1c(CCNC(=O)c2ccc(Cl)c(Cl)c2)nnc1SCCOc1ccc(OC)cc1	OX1R antag-1 40.8
COc1cccc(CNC23CC4CC(CC(C4)C2)C3)c1OCc1ccccc1	GPR7 antag 39
Cn1nc(C(=O)Nc2ccc3c(c2)OCCO3)cc1C(=O)O	none
COc1ccc2c(c1)c1nnc(SC)nc1n2C	OX1R antag-1 48
CC(=O)N1CCc2c(sc(NC(=O)c3ccc([N+](=O)[O-])o3)c2C#N)C1	none (no result: CHO parental Ca, OX1R antag-1, OX1R antag-2)
Cc1ccc(-c2noc(CSc3nnc(-c4ccncc4)n3-c3ccc(C)cc3)n2)cc1	none
COc1ccc(OC)c(CN2C(=O)CSCC2(C)C(=O)NCc2ccccc2)c1 (stereo not given)	none (no result: CHO parental Ca, GPR7 antag, OX1R antag-1, OX1R antag-2)
COC(=O)c1cccc2nc3c(C(C)O)cccc3nc12 (stereo not given)	OX1R antag-1 50 (no result: GPR7 antag)
O=C1Nc2ccccc2/C1=C/C(=O)c1cccs1	GPR7 antag 26
Cc1ccc(S(=O)(=O)N2C(c3cccc(Cl)c3)CC=C(C(=O)O)C2c2cccc(Cl)c2)cc1 (stereo not given)	none (no result: CHO parental Ca, GPR7 antag, OX1R antag-1, OX1R antag-2)
O=C(NC1CC1)C1CC(=O)N(c2ccc(F)cc2)C1 (stereo not given)	none
O=C(/C=C/c1cccs1)c1ccc(N2CCOCC2)cc1	OX1R antag-1 65
CNc1nc(N)c([N+](=O)[O-])c(Nc2ccccc2OC)n1	OX1R antag-1 44
Cc1cc(C)c2c(=O)n(CC(=O)NCCCN3CCOCC3)sc2n1	none
O=C(OCc1cc(=O)n2c(n1)sc1ccccc12)c1ccc(O)cc1O	OX1R antag-1 63
CCOC(=O)N(Cc1ccccc1)Cc1ccc(C(=O)N[C@@H](Cc2ccccc2)C(=O)O)cc1	none (no result: GPR7 antag)
Clc1ccc(C(Cn2ccnc2)OCc2c(Cl)cccc2Cl)c(Cl)c1 (stereo not given)	CHO parental Ca 60 (no result: GPR7 antag)
O=C(O)Cn1cc(/C=c2/sc3nc4ccccc4n3c2=O)c2ccccc21	OX1R antag-1 59
CN1CCN(c2ccccc2NC(=O)c2cccc(OCc3ccccc3)c2)CC1	GPR7 antag 18
CN(C)c1ccc(N=Nc2ccccc2C(=O)OCC(=O)N(C)c2ccccc2)cc1	CHO parental Ca 34
CCOC(=O)c1ccc(-c2ccc3c(=O)c4ccccc4n(C)c3c2)cc1F	OX1R antag-1 66
COc1ccc(CNC(=O)c2ccc(Cl)c(S(=O)(=O)N3CCOCC3)c2)cc1OC	none (no result: GPR7 antag)
CC(=O)c1c(C)[nH]c(C(=O)OCC(=O)NCc2ccc(Cl)cc2)c1C	none (no result: GPR7 antag)
O=S(=O)(c1cccc2cccnc12)n1cnc2ccccc21	GPR7 antag 12
COc1ccccc1NC(=O)c1oc2ccccc2c1C	none (no result: CHO parental Ca, GPR7 antag, OX1R antag-1, OX1R antag-2)
CN(C)c1ccc(NC2=C(Cl)C(=O)c3ccccc3C2=O)cc1	CHO parental Ca 35, OX1R antag-1 92
O=C(CN1C(=O)C2C3C=CC(C3)C2C1=O)OCC(=O)c1ccc([N+](=O)[O-])cc1 (stereo not given)	OX1R antag-1 58
O=c1oc(-c2ccc([N+](=O)[O-])cc2)nc2ccc(O)cc12	OX1R antag-1 75
COc1ccccc1CCNC(=O)C(=O)NCC1CCCN1S(=O)(=O)c1ccccc1 (stereo not given)	OX1R antag-1 49 (no result: GPR7 antag)
O=C(O)Cc1sc(NC2CCCCC2)nc1-c1ccc(Cl)cc1	CHO parental Ca 32.6
CCOc1ccc(C(=O)N2CCN(CC(=O)N3CCCC3)CC2)cc1OCC	none (no result: GPR7 antag)
O=C(Oc1ccc(-c2cn3c(n2)SCC3)cc1)c1ccccc1	GPR7 antag 18
CCN1CCN(C(=O)c2cc(COc3ccc4ncccc4c3)on2)CC1	none
CC(C)C[C@H](NC(=O)c1nc[nH]c1C(=O)N1CCN(c2ccccc2)CC1)C(=O)OCc1ccccc1	none (no result: GPR7 antag)
Cc1cccc(NC(=O)CCc2ccc(C)o2)c1	none
OC(CN1CCCCC1)CN(c1ccccc1)c1ccccc1 (stereo not given)	none
Nc1c(Cl)ncnc1N/N=C/c1ccccn1	OX1R antag-1 92 (no result: MPTP block)
O=C(CCS(=O)(=O)c1cccs1)N1CCN(c2ccc(F)cc2)CC1	none
COc1ccc(N(CC(=O)NCCSCc2ccco2)S(=O)(=O)c2ccccc2)cc1OC	none
O=C(CCc1ccccc1)NC(=S)NCc1ccco1	none
COc1cc(/C=N/Nc2nc(N3CCCC3)nc(N3CCCC3)n2)ccc1OCc1ccccc1F	none
O=C(O)Cc1ccc(NC(=O)Nc2cccc(Cl)c2)cc1	none
COc1ccc(NS(=O)(=O)c2cccc(C(=O)N3CCN(c4ccccc4O)CC3)c2)cc1	none (no result: GPR7 antag)
Cc1n[nH]c(=O)c2c(NC(=O)CSc3nc4ccccc4c(=O)n3-c3ccc(OC(F)F)cc3)oc(C)c12	OX1R antag-1 76 (no result: GPR7 antag)
CCCc1ccc(Oc2c(-c3ccc(O)c(C)c3O)n[nH]c2C)cc1	CHO parental Ca 29
CN(C)C=NC(=O)c1ccc([N+](=O)[O-])c(CS(=O)(=O)c2ccc(Cl)cc2)c1	OX1R antag-1 72
COc1ccccc1C(=O)Nc1ccc2c(c1)nc1n2CCSC1	OX1R antag-1 54
CC(=O)Nc1ccc(NC2=C(Cl)C(=O)c3ccccc3C2=O)cc1	none (no result: CHO parental Ca, OX1R antag-1, MPTP block, OX1R antag-2)
O=C(Nc1nnc(-c2cccs2)o1)c1cc(-c2ccccc2)nc2ccccc12	OX1R antag-1 46
COc1cc2c(cc1CN1CCN(C(=O)c3cc(OC)c(OC)c(OC)c3)CC1)OCO2	none
CCOC(=O)N1CCC(Nc2c(Nc3ccc(F)cc3)c(=O)c2=O)CC1	none
CC(=O)Nc1ccc(-c2cn3c(n2)SCC3)cc1	none
O=c1c2ccccc2oc2cc(C#CC3(O)CCCCC3)ccc12	OX1R antag-1 61 (no result: GPR7 antag)
COc1ccc(Cl)cc1C(=O)O/N=C(\N)c1ccc(Cl)cc1	none
CCN(c1ccccc1)S(=O)(=O)c1cccc(C(=O)Nc2ccc(C)cn2)c1	none
CCCC(=O)N1CCN(c2ccc(NC(=O)c3cccs3)cc2Cl)CC1	none
CNC(=S)Nc1ccc(Cc2ccncc2)cc1	none
CCOn1c(=O)c[n+]([O-])c2ccccc21	none
CC1=C(C(=O)Nc2cccc(C(=O)N3CCN(c4cccc(C(F)(F)F)c4)CC3)c2)SCCO1	CHO parental Ca 40, OX1R antag-2 62
